Laboratory results: ChEMBL document CHEMBL4811273, “Discovery of a novel series of GPR119 agonists: Design, synthesis, and biological evaluation of N-(Piperidin-4-yl)-N-(trifluoromethyl)pyrimidin-4-amine derivatives” (Bioorg Med Chem, 2021)
Converted amounts (≈) assume the structure as drawn. The source made the active and inactive calls. No cut-off for these calls is given here.

Columns and labels:
[1] = molecular target: T1, Glucose-dependent insulinotropic receptor (Homo sapiens, UniProt Q8TDV5); experiment: Agonist activity at human GPR119 expressed in CHO cells co-expressing cyclic AMP response element-luciferase reporter gene incubated for 2 hrs by steady-glo luciferase assay; format: functional, cell-based
T1 sequence (Q8TDV5 whole entry): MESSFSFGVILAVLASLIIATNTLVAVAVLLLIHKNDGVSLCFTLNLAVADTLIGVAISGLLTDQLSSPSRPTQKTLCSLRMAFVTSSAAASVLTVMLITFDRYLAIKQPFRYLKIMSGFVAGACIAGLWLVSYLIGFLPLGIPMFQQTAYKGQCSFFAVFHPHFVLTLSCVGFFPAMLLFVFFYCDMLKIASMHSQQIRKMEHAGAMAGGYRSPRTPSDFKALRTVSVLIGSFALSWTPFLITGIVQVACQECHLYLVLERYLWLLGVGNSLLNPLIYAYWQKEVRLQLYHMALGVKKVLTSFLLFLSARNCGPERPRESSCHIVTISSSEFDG
Procedure, shortened: (§1)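 CHO cells stably expressing human or rat GPR119 were seeded at 10,000 cells/well in MEMα with 10% FBS and Geneticin and grown overnight at 37 °C. After one wash, cells were exposed to compounds at various concentrations in MEMα/20 mM HEPES/0.1% BSA for 2 h. cAMP-driven luciferase was read with Steady-Glo and normalized to vehicle and reference wells. EC50 is the mean, n = 2.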

[2] = Aqueous solubility of the compound at pH 6.8 by HPLC analysis; format: physicochemical; details: buffer
Procedure, shortened: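 DMSO stock solutions were added in small volumes to aqueous buffer at pH 6.8 and incubated. Precipitate was removed by filtration, and the filtrate was quantified by HPLC.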

[3] = Hepatic clearance in rat liver microsomes measured up to 30 mins by LC/MS/MS analysis; format: ADME, Microsome; details: read-out: CLH
Procedure, shortened: (§2)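 Human or rat liver microsomes (0.2 mg/mL protein) were incubated with 1 μM compound in 50 mM potassium phosphate, pH 7.4. The reaction was started with an NADPH-generating system and stopped with acetonitrile at 15 and 30 min. Parent compound was quantified by LC/MS/MS, and CLint (μL/min/mg) was taken from the slope of the concentration–time plot.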

[4] = Hepatic clearance in human liver microsomes measured up to 30 mins by LC/MS/MS analysis; format: ADME, Microsome; details: read-out: CLH; procedure, shortened: as §2
[5] = Intrinsic clearance in human liver microsomes; format: ADME, Microsome; details: read-out: CLH; procedure, shortened: as §2
[6] = Partition coefficient, logD between 1-octanol and pH 7.4 aqueous buffer by chromatographic analysis; format: physicochemical; details: 1-octanol/pH 7.4 aqueous buffer
Procedure, shortened: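 LogD between 1-octanol and aqueous buffer at pH 7.4 was determined by a chromatographic procedure adapted from a published method.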

hERG (KCNH2) = hERG (KCNH2) (Homo sapiens, UniProt Q12809); experiment: Inhibition of human ERG expressed in CHO cells at 10 uM at holding potential of -80 mV by patch clamp method; format: cell-based; details: CHO cells expressing human ERG
Sequence of hERG (KCNH2) (Q12809 whole entry): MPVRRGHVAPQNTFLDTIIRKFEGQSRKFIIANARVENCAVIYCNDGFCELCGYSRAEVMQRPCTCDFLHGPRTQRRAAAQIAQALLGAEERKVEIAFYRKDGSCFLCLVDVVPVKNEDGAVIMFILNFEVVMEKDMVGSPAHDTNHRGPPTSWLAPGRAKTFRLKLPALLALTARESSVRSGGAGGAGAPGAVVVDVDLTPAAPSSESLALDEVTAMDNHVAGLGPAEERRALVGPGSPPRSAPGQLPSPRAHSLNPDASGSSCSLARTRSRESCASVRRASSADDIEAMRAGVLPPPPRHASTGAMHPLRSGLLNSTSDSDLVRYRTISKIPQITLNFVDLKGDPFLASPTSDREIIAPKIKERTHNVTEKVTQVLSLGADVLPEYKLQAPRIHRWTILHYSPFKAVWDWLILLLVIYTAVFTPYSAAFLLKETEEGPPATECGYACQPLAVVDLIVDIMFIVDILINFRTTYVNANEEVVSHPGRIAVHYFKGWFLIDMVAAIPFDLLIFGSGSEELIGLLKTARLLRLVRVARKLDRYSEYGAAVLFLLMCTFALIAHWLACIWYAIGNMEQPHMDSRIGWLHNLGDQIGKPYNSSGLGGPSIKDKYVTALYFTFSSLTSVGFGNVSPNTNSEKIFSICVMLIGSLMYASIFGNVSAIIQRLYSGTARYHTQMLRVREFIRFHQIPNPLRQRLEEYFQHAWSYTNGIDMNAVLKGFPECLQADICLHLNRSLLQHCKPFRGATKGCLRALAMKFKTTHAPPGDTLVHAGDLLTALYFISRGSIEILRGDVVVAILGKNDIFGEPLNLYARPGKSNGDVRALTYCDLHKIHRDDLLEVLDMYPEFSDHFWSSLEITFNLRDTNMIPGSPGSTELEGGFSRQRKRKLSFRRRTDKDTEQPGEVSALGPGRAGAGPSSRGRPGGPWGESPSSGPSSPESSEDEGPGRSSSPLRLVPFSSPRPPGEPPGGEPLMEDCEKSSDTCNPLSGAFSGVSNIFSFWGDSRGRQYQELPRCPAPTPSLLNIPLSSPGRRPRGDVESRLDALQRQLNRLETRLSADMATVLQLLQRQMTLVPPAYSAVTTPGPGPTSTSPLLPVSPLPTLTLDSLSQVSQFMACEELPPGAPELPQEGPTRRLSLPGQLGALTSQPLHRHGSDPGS

[7] = molecular target: T2, Glucose-dependent insulinotropic receptor (Rattus norvegicus, UniProt Q7TQN8); experiment: Agonist activity at rat GPR119 expressed in CHO cells co-expressing cyclic AMP response element-luciferase reporter gene incubated for 2 hrs by steady-glo luciferase assay; format: functional, cell-based; procedure, shortened: as §1
T2 sequence (Q7TQN8 whole entry): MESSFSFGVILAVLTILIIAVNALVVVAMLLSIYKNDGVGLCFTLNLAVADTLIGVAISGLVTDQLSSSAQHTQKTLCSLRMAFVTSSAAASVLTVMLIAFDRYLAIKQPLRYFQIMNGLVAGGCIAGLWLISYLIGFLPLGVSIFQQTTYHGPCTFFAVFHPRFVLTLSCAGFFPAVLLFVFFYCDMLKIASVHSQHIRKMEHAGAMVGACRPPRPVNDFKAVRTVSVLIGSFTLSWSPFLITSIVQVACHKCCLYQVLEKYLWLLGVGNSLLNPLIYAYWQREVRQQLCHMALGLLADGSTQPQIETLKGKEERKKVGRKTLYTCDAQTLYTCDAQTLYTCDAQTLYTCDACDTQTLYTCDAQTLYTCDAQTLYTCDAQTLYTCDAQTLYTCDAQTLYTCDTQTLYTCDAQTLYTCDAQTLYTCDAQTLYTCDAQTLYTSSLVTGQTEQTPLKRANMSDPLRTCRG

[8] = molecular target: T2, Glucose-dependent insulinotropic receptor; experiment: Agonist activity at rat GPR119 in golden hamster HIT-T15 cells assessed as induction of glucose-induced insulin secretion after 2 hrs by A1phaLISA; format: functional, cell-based
Procedure, shortened: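 Hamster HIT-T15 beta cells were seeded at 5 × 10^4 cells/well and pre-incubated 2 h in KRBH with 0.2% BSA. They were then incubated 2 h at 37 °C with compound in KRBH containing 0.2% fatty-acid-free BSA and 10 mmol/L glucose. Secreted insulin was quantified by AlphaLISA. EC50 from n = 2.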

Rattus norvegicus [9] = experiment: Antidiabetic activity in NSTZ1.5 rat assessed as reduction in plasma glucose level at 0.3 to 3 mg/kg, po administered 60 mins prior to glucose challenge and measured up to 60 mins by OGTT; format: functional, organism-based; details: dose 0.3-3 mg/kg
[10] = Clearance in rat at 0.1 mg/kg, iv administered as cassette dose by LC/MS/MS analysis; format: ADME, organism-based; details: in vivo
Procedure, shortened: (§3)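 Intravenous cassette dosing at 0.1 mg/kg in rats (the methods text says non-fasted mice). Plasma was obtained from blood samples, deproteinized, centrifuged, and analysed by LC/MS/MS.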

Rattus norvegicus [11] = experiment: Antidiabetic activity in orally dosed NSTZ1.5 rat assessed as reduction in insulin level administered 60 mins prior to glucose challenge and measured up to 60 mins by OGTT; format: functional, organism-based; details: dose 0.3-3 mg/kg
[12] = molecular target: T2, Glucose-dependent insulinotropic receptor; experiment: Agonist activity at rat GPR119 in GLUTag cells assessed as induction of GLP-1 secretion after 2 hrs by ELISA; format: functional, cell-based
Procedure, shortened: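 Murine GLUTag L cells were seeded at 1 × 10^4 cells/well on poly-L-lysine and moved overnight to low-glucose DMEM. After a Hank's wash, cells were incubated 2 h at 37 °C with compound in KRBH containing 0.2% fatty-acid-free BSA and 10 mmol/L glucose. Active GLP-1 in the supernatant was measured by ELISA. EC50 from n = 2.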

[13] = Volume of distribution at steady state in rat at 0.1 mg/kg, iv administered as cassette dose by LC/MS/MS analysis; format: ADME, organism-based; details: in vivo; procedure, shortened: as §3
[14] = AUC in […] at 1 mg/kg, po administered as cassette dose by LC/MS/MS analysis; format: ADME, organism-based, Rattus norvegicus; parameters: dose 1 mg/kg; details: in vivo
[15] = Oral bioavailability in […] at 1 mg/kg administered as cassette dose by LC/MS/MS analysis; format: ADME, organism-based, Rattus norvegicus; details: in vivo
[16] = Mean residence time in rat at 1 mg/kg, po administered as cassette dose by LC/MS/MS analysis; format: ADME, organism-based; details: in vivo
Procedure, shortened: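 Rat cassette PK. Oral dose 1 mg/kg in 0.5% methylcellulose aqueous solution. The methods text says non-fasted mice. Blood was collected after dosing, and plasma was deproteinized and centrifuged. Compound in the supernatant was measured by LC/MS/MS.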

Row | Structure (SMILES) | EC50 [1] [µM] | logD [6] | inhibition at 10 µM (hERG (KCNH2)) [%] | other results
1 | CS(=O)(=O)N1CCC(Oc2cc(N(C3CCN(c4nc(C5CC5)no4)CC3)C(F)(F)F)ncn2)CC1 | 0.0054 |  |  | solubility [2]: 0.015 mg/mL (≈ 28.2 µM); microsomal CLint [3]: 13 µL/min/mg; microsomal CLint [4]: 31 µL/min/mg
2 | CC(C)c1noc(N2CCC(Oc3cc(N4CCc5cc(N6CCC[C@H](O)C6=O)ccc54)ncn3)CC2)n1 |  |  |  | microsomal CLint [5]: 10 µL/min/mg
3 | CC(C)c1noc(N2CCC(N(c3cc(N4CCc5cc(S(C)(=O)=O)ccc54)ncn3)C(F)(F)F)CC2)n1 | 0.0029 | 3.79 |  | solubility [2]: < 0.00022 mg/mL
4 | CCCN(c1cc(N2CCc3cc(S(C)(=O)=O)ccc32)ncn1)C1CCN(C(=O)OC(C)(C)C)CC1 | 0.018 | 4 | 94 | 
5 | CC(C)(C)OC(=O)N1CCC(N(c2cc(OC3CN(S(C)(=O)=O)C3)ncn2)C(F)(F)F)CC1 | 7.1 |  |  | 
6 | CCN(c1cc(N2CCc3cc(S(C)(=O)=O)ccc32)ncn1)C1CCN(C(=O)OC(C)(C)C)CC1 | 0.014 | 3.5 | 116 | 
7 | CC(C)(C)OC(=O)N1CCC(N(c2cc(NC3CCN(S(C)(=O)=O)CC3)ncn2)C(F)(F)F)CC1 | 0.043 |  |  | 
8 | COCCN(c1cc(N2CCc3cc(S(C)(=O)=O)ccc32)ncn1)C1CCN(C(=O)OC(C)(C)C)CC1 | 0.029 | 3.4 | 120 | 
9 | CC(C)(F)c1noc(N2CCC(N(c3cc(OC4CCN(S(C)(=O)=O)CC4)ncn3)C(F)(F)F)CC2)n1 | 0.0046 |  | 19 | EC50 [7]: 0.024 µM; EC50 [8]: 0.0048 µM; microsomal CLint [5]: 27 µL/min/mg; Activity (Rattus norvegicus [9]): Active; clearance [10]: 0.373 L/h/kg; Activity (Rattus norvegicus [11]): Dose-Dependent Effect; solubility [2]: 0.021 mg/mL (≈ 38.1 µM); EC50 [12]: 0.0038 µM; Vdss [13]: 1.27 L/kg; AUC [14]: 1.54 µg·h/mL; bioavailability [15]: 57%; microsomal CLint [3]: < 1 µL/min/mg; MRT [16]: 4.05 h; microsomal CLint [4]: 27 µL/min/mg
10 | CC(C)(C)OC(=O)N1CCC(N(c2cc(N3CCc4cc(S(C)(=O)=O)ccc43)ncn2)C(F)(F)F)CC1 | 0.0025 | 4.1 | 13 | 
11 | CC(C)(C)OC(=O)N1CCC(N(c2cc(O[C@H]3CC[C@H](S(C)(=O)=O)CC3)ncn2)C(F)(F)F)CC1 | 0.27 |  |  | 
12 | CN(c1cc(N(C2CCN(C(=O)OC(C)(C)C)CC2)C(F)(F)F)ncn1)C1CCN(S(C)(=O)=O)CC1 | > 10 |  |  | 
13 | CN(c1cc(N2CCc3cc(S(C)(=O)=O)ccc32)ncn1)C1CCN(C(=O)OC(C)(C)C)CC1 | 0.021 | 3.2 | 85 | 
14 | CC(C)(C)OC(=O)N1CCC(N(c2cc(OCC3CN(S(C)(=O)=O)C3)ncn2)C(F)(F)F)CC1 | 0.96 |  |  | 
15 | CC(C)c1noc(N2CCC(N(c3cc(OC4CCN(S(C)(=O)=O)CC4)ncn3)C(F)(F)F)CC2)n1 | 0.0027 |  |  | solubility [2]: 0.029 mg/mL (≈ 54.4 µM); microsomal CLint [3]: 36 µL/min/mg; microsomal CLint [4]: 108 µL/min/mg
16 | CC(C)(C)OC(=O)N1CCC(N(CC2CC2)c2cc(N3CCc4cc(S(C)(=O)=O)ccc43)ncn2)CC1 | 0.051 | 4.1 | 100 | 
17 | CC(C)(C)OC(=O)N1CCC(N(c2cc(OC3CCN(S(C)(=O)=O)CC3)ncn2)C(F)(F)F)CC1 | 0.0036 |  |  | 
18 | CC(C)(C)OC(=O)N1CCC(Nc2cc(N3CCc4cc(S(C)(=O)=O)ccc43)ncn2)CC1 | 0.3 | 2.7 | 80 | 
